In ChEMBL document CHEMBL5674889, “Enhanced JunD/RSK3 signalling due to loss of BRD4/FOXD3/miR-548d-3p axis determines BET inhibition resistance” (2020):
The source made the active and inactive calls. No cut-off for these calls is given here.

What was measured:
MDA-MB-231 [1] = experiment: Antiproliferative activity in human MDA-MB-231 cells assessed as cell growth in the presence of lapatinib at 1 uM by CellTiter-Glo luminescent cell viability assay; assay type: functional, cell-based
Summary of the method: (§1)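 BLBC cells seeded at 3000/well, adhered overnight, then exposed to JQ1 (1 μM) with or without an EGFR inhibitor (1 μM) for 48 h; control and RPS6KA2-shRNA clones tested. Viability by CellTiter-Glo luminescence, background-subtracted and normalized to DMSO-treated control; triplicates, mean ± SD, one-way ANOVA against JQ1 alone.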

BT-549 [2] = experiment: Antiproliferative activity in human BT-549 cells assessed as cell growth in the presence of miR-548d-3p at 1 uM by CCK-8 assay; assay type: functional, cell-based
Summary of the method: (§2)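 BLBC cells transfected with miR-548d-3p mimic or inhibitor, with or without JQ1; growth read by CCK-8 assay relative to DMSO-treated control, seeded at 3000/well. Triplicates, mean ± SD, one-way ANOVA.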

MDA-MB-231 [3] = experiment: Induction of apoptosis in human MDA-MB-231 cells expressing vector control assessed as necrotic cells at 1 uM by Annexin V-FITC flow cytometric analysis (reference value: 1.67%); assay type: functional
Summary of the method: (§3)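 Stable clones (vector, RSK3-overexpressing or RPS6KA2-knockdown) treated ± JQ1 1 μM. Cells washed twice in PBS, resuspended at 1 × 10^6 cells/ml in binding buffer, stained with Annexin V-FITC and propidium iodide for 10 min at room temperature in the dark, then read by flow cytometry. Three independent experiments; one-way ANOVA.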

[4] = target: T1, Transcription factor JunD (Homo sapiens) (UniProt P17535); experiment: Binding affinity to JunD in human MDA-MB-231 cells assessed RPS6KA2 expression at 1 uM for 24 hrs by ChIP analysis; assay type: cell-based
T1 sequence (whole entry): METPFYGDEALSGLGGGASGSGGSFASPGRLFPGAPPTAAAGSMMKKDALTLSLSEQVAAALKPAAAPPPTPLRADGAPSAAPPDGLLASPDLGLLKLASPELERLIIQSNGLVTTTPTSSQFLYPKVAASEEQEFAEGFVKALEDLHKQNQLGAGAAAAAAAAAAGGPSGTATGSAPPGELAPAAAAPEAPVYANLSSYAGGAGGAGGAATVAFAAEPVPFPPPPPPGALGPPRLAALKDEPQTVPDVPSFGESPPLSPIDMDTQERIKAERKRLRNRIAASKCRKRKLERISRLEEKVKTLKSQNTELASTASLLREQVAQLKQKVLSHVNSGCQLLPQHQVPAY

BT-549 [5] = experiment: Antiproliferative activity in human RPS6KA2 expressed in JUND knock-down BT-549 cells assessed as inhibition of cell growth at 1 uM by CCK-8 assay; assay type: functional, cell-based
BT-549 [6] = experiment: Antiproliferative activity in human BT-549 cells assessed as cell growth in the presence of EAI045 at 1 uM by CellTiter-Glo luminescent cell viability assay; assay type: functional, cell-based; summary of the method: as §1
MDA-MB-231 [7] = experiment: Effect on human RPS6KA2-knockdown MDA-MB-231 cells assessed as RSK3 protein expression at 1 uM by Western blot analysis; assay type: functional, cell-based
BT-549 [8] = experiment: Antiproliferative activity in human FOXD3-knockdown BT-549 cells assessed as cell growth at 1 uM by CCK-8 assay; assay type: functional, cell-based
BT-549 [9] = experiment: Effect on human BT-549 cells assessed as RPS6KA2 mRNA expression in the presence of miR-548d-3p at 1 uM by RT-PCR analysis; assay type: functional, cell-based
MDA-MB-231 [10] = experiment: Effect on human MDA-MB-231 cells assessed as EGFR protein expression at 1 uM by Western blot analysis; assay type: functional, cell-based
MDA-MB-231 [11] = experiment: Antiproliferative activity in human MDA-MB-231 cells assessed as cell growth for 48 hrs in the presence of osimertinib at 1 uM by CCK-8 assay; assay type: functional, cell-based
Summary of the method: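 Cells seeded 3000/well, adhered overnight, treated with JQ1 (1 μM) with or without osimertinib (1 μM) for 48 h; growth by CCK-8 kit, normalized to DMSO-treated control; triplicates, mean ± SD, one-way ANOVA.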

BT-549 [12] = experiment: Effect on induction of RPS6KA2 transcription in human BT-549 cells assessed as JunD protein expression at 1 uM for 24 hrs by Western blot analysis; assay type: functional, cell-based
MDA-MB-231 [13] = experiment: Induction of apoptosis in human MDA-MB-231 cells expressing vector control assessed as viable cells at 1 uM by Annexin V-FITC flow cytometric analysis (reference value: 91.91%); assay type: functional; conditions: read-out: Activity; summary of the method: as §3
BT-549 [14] = experiment: Antiproliferative activity in human BT-549 cells assessed as cell growth in the presence of lapatinib at 1 uM by CellTiter-Glo luminescent cell viability assay; assay type: functional, cell-based; summary of the method: as §1
BT-549 [15] = experiment: Effect on human RPS6KA2 knockdown BT-549 cells assessed as RSK3 protein expression at 1 uM for 24 hrs by Western blot analysis; assay type: functional, cell-based
BT-549 [16] = experiment: Effect on human RPS6KA2-knockdown BT-549 cells assessed as RSK3 protein expression at 1 uM by Western blot analysis; assay type: functional, cell-based
MDA-MB-231 [17] = experiment: Antiproliferative activity in human RPS6KA2-knockdown MDA-MB-231 cells assessed as cell growth at 1 uM by CCK-8 assay; assay type: functional, cell-based
MDA-MB-231 [18] = experiment: Antiproliferative activity in human MDA-MB-231 cells assessed as cell growth in the presence of miR-548d-3p inhibitor at 1 uM by CCK-8 assay; assay type: functional, cell-based; summary of the method: as §2
MDA-MB-231 [19] = experiment: Effect on human MDA-MB-231 cells assessed as miR-548d-5p expression at 1 uM by real-time PCR analysis; assay type: functional, cell-based
MDA-MB-231 [20] = experiment: Antiproliferative activity in human RPS6KA2 expressed in JUND knock-down MDA-MB-231 cells assessed as inhibition of cell growth at 1 uM by CCK-8 assay; assay type: functional, cell-based
BT-549 [21] = experiment: Effect on human BT-549 cells assessed as RSK3 […] expression at 1 uM for 24 hrs by Western blot analysis; assay type: functional, cell-based
BT-549 [22] = experiment: Effect on human BT-549 cells assessed as RSK3 protein expression at 1 uM for 24 hrs by Western blot analysis; assay type: functional, cell-based
Summary of the method: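 Western blot for RSK3 in MDA-MB-231 and BT549 cells treated with DMSO or 1 μM for 0, 12 and 24 h. Antibody used at 1:1000.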

BT-549 [23] = experiment: Induction of apoptosis in human BT-549 cells at 1 uM by FACS assay; assay type: functional, cell-based; summary of the method: as §3
BT-549 [24] = experiment: Antiproliferative activity in human BT-549 cells assessed as cell growth in the presence of AZ5104 at 1 uM by CellTiter-Glo luminescent cell viability assay; assay type: functional, cell-based; summary of the method: as §1
MDA-MB-231 [25] = experiment: Antiproliferative activity in human JUND-knockdown MDA-MB-231 cells assessed as cell viability at 1 uM by CellTiter-Glo luminescent cell viability assay; assay type: functional, cell-based
Summary of the method: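 Stable JUND-knockdown (shRNA, puromycin 1.0 μg/ml selection) or JUND-overexpressing clones and vector controls, seeded 3000 cells/well and adhered overnight, then given DMSO or JQ1 (1 μM) for 48 h. Read-out CellTiter-Glo luminescence normalized to DMSO control; triplicates, mean ± SD, one-way ANOVA.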

MDA-MB-231 [26] = experiment: Induction of apoptosis in human MDA-MB-231 cells assessed as caspase-3 cleavage in the presence of osimertinib at 1 uM by Western blotting analysis; assay type: functional, cell-based

Cc1sc2c(c1C)C(c1ccc(Cl)cc1)=N[C@@H](CC(=O)OC(C)(C)C)c1nnc(C)n1-2
Activity (MDA-MB-231 [1]): Active | Activity (BT-549 [2]): Active | Activity (MDA-MB-231 [3]): 1.54% | Activity [4]: Active | Activity (BT-549 [5]): Active | Activity (BT-549 [6]): Active | Activity (MDA-MB-231 [7]): Active | Activity (BT-549 [8]): Active | Activity (BT-549 [9]): Active | Activity (MDA-MB-231 [10]): Active | Activity (MDA-MB-231 [11]): Active | Activity (BT-549 [12]): Active | viability at 1 µM (MDA-MB-231 [13]): 76.7% | Activity (BT-549 [14]): Active | Activity (BT-549 [15]): Active | Activity (BT-549 [16]): Active | Activity (MDA-MB-231 [17]): Active | Activity (MDA-MB-231 [18]): Active | Activity (MDA-MB-231 [19]): Active | Activity (MDA-MB-231 [20]): Active | Activity (BT-549 [21]): Active | Activity (BT-549 [22]): Active | Activity (BT-549 [23]): Active | Activity (BT-549 [24]): Active | Activity (MDA-MB-231 [25]): Active | Activity (MDA-MB-231 [26]): Active
